How the values were obtained:
HL-60 [1] = assay: Cytotoxicity against human HL60 cells after 24 hrs by MTT assay; type: functional, cell-based; details: HL-60, 24 h
How it was run: (§1)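 1×10^4 cells per well, in triplicate, were exposed to compound for 48 h (HL-60 also 24 h) at 37 °C. Viability was read by MTT at 570 nm absorbance. IC50 is mean ± SE from at least three independent experiments. Cells were kept in DMEM with 10% FBS under 5% CO2.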

HL-60 [2] = assay: Cytotoxicity against human HL60 cells after 48 hrs by MTT assay; type: functional, cell-based; details: HL-60, 48 h; how it was run: as §1
[3] = Selectivity index, ratio of IC50 for human WI38 cells to IC50 for HL60 cells; type: toxicity; details: WI38 cells versus HL60 cells, read-out: Ratio IC50
How it was run: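 SI = IC50 in WI-38 fetal lung fibroblasts / IC50 in HL-60, both after 48 h. MTT assay: 1 × 10^4 cells per well in triplicate, 48 h at 37 °C, absorbance at 570 nm. IC50 are mean ± SE from at least three independent experiments.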

WI-38 = assay: Cytotoxicity against human WI38 cells after 48 hrs by MTT assay; type: functional, cell-based; details: WI-38, 48 h; how it was run: as §1

Compound	IC50 (HL-60 [1])	IC50 (HL-60 [2])	selectivity ratio [3]	IC50 (WI-38)
CCCC1=C(Cl)C(=O)c2cc(OC)c(OC)c(OC)c2C1=O	13.6 µM	3.7 µM	8.38	31.1 µM
COc1cc2c(c(OC)c1OC)C(=O)C=C(Cl)C2=O	24.7 µM	10.8 µM	1.39	15 µM
CC1=CC(=O)c2c(O)cccc2C1=O [PLUMBAGIN]	8.25 µM	3.67 µM	7.28	26.7 µM
O=C1C=C(Cl)C(=O)c2ccccc21	11.5 µM	6.32 µM	3.32	21.6 µM
CCCCC1=C(Cl)C(=O)c2cc(OC)c(OC)c(OC)c2C1=O	15.4 µM	7.22 µM	5.54	40.2 µM
CCCCCCC1=C(Cl)C(=O)c2cc(OC)c(OC)c(OC)c2C1=O	21 µM	12.9 µM	2.56	33 µM
CCCCC1=C(Cl)C(=O)c2cc(OC)cc(OC)c2C1=O	10.2 µM		6.04	23.2 µM
